Converted amounts (≈) assume the structure as drawn.
Assays:
[1] = Neuroprotective activity in rat hippocampal neurons assessed as protection against ammonium acetate induced cell death after 5 hrs by propidium iodide staining based fluorimetric analysis; assay type: functional, Hippocampal neurone
Summary of the method: (§1)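 Ammonium acetate (300 μM) used as toxin. Viability read by CFDA fluorescence, cell death by propidium iodide. Full efficacy defined as the fluorescence of neurons without toxin.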

[2] = Neuroprotective activity in rat hippocampal neurons assessed as protection against ethanol induced cell death by measuring neuronal viability after 5 hrs by carboxyfluorescein diacetate dye based fluorimetric analysis; assay type: functional, Hippocampal neurone
Summary of the method: (§2)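 Ethanol (30 mM) used as toxin. Viability read by CFDA fluorescence, cell death by propidium iodide. Full efficacy defined as the fluorescence of neurons without toxin.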

[3] = Neuroprotective activity in rat hippocampal neurons assessed as protection against ammonium acetate induced cell death by measuring neuronal viability after 5 hrs by carboxyfluorescein diacetate dye based fluorimetric analysis; assay type: functional, Hippocampal neurone; summary of the method: as §1
[4] = Neuroprotective activity in rat hippocampal neurons assessed as protection against ethanol induced cell death after 5 hrs by propidium iodide staining based fluorimetric analysis; assay type: functional, Hippocampal neurone; summary of the method: as §2
[5] = biological target: Cannabinoid receptor 2 (Homo sapiens) (UniProt P34972); experiment: Displacement of [3H]WIN 55212-2 from human recombinant CB2 receptor expressed in CHO cell membranes at 10 uM after 120 mins by scintillation counting analysis
Chain of Cannabinoid receptor 2 (Homo sapiens) (P34972 whole entry): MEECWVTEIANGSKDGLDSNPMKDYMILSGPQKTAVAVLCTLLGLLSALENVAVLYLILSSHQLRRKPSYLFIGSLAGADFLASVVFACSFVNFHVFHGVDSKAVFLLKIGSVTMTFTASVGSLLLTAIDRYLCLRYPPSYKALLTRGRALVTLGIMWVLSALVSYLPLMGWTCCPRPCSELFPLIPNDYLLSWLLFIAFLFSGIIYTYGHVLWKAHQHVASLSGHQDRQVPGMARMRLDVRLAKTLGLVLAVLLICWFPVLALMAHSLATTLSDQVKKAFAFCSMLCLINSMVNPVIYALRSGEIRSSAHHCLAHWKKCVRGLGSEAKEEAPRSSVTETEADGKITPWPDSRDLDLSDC

Cannabinoid receptor 1 [6] = biological target: T1, Cannabinoid receptor 1 (Homo sapiens, UniProt P21554); experiment: Displacement of [3H]CP 55940 from human recombinant CB1 receptor expressed in CHO cell membranes at 10 uM after 120 mins by scintillation counting analysis
T1 sequence (P21554 whole entry): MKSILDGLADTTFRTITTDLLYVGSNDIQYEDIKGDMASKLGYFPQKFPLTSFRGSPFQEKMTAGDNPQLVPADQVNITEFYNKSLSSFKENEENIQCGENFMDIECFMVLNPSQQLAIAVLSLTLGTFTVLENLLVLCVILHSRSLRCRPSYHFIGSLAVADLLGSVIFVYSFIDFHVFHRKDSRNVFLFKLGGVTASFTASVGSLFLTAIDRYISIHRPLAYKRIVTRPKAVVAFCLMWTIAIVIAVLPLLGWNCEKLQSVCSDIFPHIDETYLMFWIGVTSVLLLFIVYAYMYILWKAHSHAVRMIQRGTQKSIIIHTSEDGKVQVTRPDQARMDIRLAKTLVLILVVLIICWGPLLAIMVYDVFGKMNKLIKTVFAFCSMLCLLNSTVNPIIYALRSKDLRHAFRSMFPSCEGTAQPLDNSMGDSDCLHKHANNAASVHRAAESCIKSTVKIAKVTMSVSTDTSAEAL

in vitro = conditions: rat, rat hippocampal neurons
[7] = Kinetic aqueous solubility of the compound at pH 7.4
[8] = Toxicity in rat hippocampal neurons assessed as neuronal viability after 5 hrs by carboxyfluorescein diacetate dye based fluorimetric analysis; design: species or system Hippocampal neurone; conditions: read-out: TC50
[9] = Efflux ratio of permeability from basolateral to apical over apical to basolateral side in human Caco cells; conditions: Caco-2
[10] = Apparent permeability from apical to basolateral side in human Caco cells; conditions: Caco-2
MDR1 [11] = experiment: Apparent permeability from apical to basolateral side in MDCK cells expressing MDR1; conditions: dog
MDR1 [12] = experiment: Efflux ratio of permeability from basolateral to apical over apical to basolateral side in MDCK cells expressing MDR1; conditions: dog
Cannabinoid receptor 1 [13] = biological target: T1, Cannabinoid receptor 1; experiment: Displacement of [3H]CP 55940 from human CB1 receptor after 1 hr by liquid scintillation spectrometry
[14] = Rattus norvegicus, Hippocampal neurone, 5 h, read-out: EC50

Compound	EC50 [1, 14]	EC50 [2, 14]	EC50 [3, 14]	EC50 [4, 14]	other results
C=C(C)[C@@H]1CCC(C)=C[C@H]1c1c(O)cc(CC(=O)N2CCOCC2)cc1O	> 100 µM	> 100 µM	> 100 µM	> 100 µM	–
C=C(C)[C@@H]1CCC(C)=C[C@H]1c1c(O)cc(CCOCC)cc1O	0.2 µM	0.3 µM	36 µM	3 µM	–
C=C(C)[C@@H]1CCC(C)=C[C@H]1c1c(O)cc(CCCCCO)cc1O	> 100 µM	54 µM	> 100 µM	> 100 µM	–
C=C(C)[C@@H]1CCC(C)=C[C@H]1c1c(O)cc(CCCCC(=O)O)cc1O	30 µM	10 µM	4 µM	7 µM	–
C=C(C)[C@@H]1CCC(C)=C[C@H]1c1c(O)cc(CC2COC2)cc1O	20 µM	18 µM	35 µM	10 µM	–
C=C(C)[C@@H]1CCC(C)=C[C@H]1c1c(O)cc(CC2CN(C(C)=O)C2)cc1O	0.04 µM	0.08 µM	0.04 µM	0.05 µM	inhibition [5]: 56%; inhibition (Cannabinoid receptor 1 [6]): 13%; selectivity ratio at 5 h (in vitro): 7500; solubility kinetic [7]: 87 µM (≈ 30.9 µg/mL); CC50 at 5 h [8]: 300 µM; efflux ratio [9]: 0.53; Papp A→B [10]: 490 nm/s; Papp A→B (MDR1 [11]): 350 nm/s; efflux ratio (MDR1 [12]): 1.02
C=C(C)[C@@H]1CCC(C)=C[C@H]1c1c(O)cc(CCCCC)cc1O [CANNABIDIOL]	4 µM	1 µM	2 µM	3 µM	solubility kinetic [7]: 17 µM (≈ 5.35 µg/mL); CC50 at 5 h [8]: 33 µM; Papp A→B [10]: < 15 nm/s; Papp A→B (MDR1 [11]): < 22.3 nm/s
C=C(C)[C@@H]1CCC(C)=C[C@H]1c1c(O)cc(CC2CN(C)C2)cc1O	–	–	–	–	EC50 ([1]; hippocampal neurone): ND(toxic); EC50 ([2]; hippocampal neurone): ND(toxic); EC50 ([3]; hippocampal neurone): ND(toxic); EC50 ([4]; hippocampal neurone): ND(toxic)
C=C(C)[C@@H]1CCC(C)=C[C@H]1c1c(O)cc(CCNC(C)=O)cc1O	> 100 µM	30 µM	> 100 µM	17 µM	–
C=C(C)[C@@H]1CCC(C)=C[C@H]1c1c(O)cc(CC2CN(C(=O)OCC)C2)cc1O	0.05 µM	0.03 µM	0.11 µM	0.02 µM	inhibition [5]: 37%; inhibition (Cannabinoid receptor 1 [6]): 19%; selectivity ratio at 5 h (in vitro): 900; solubility kinetic [7]: 16.6 µM (≈ 6.4 µg/mL); CC50 at 5 h [8]: > 100 µM; efflux ratio [9]: 0.5; Papp A→B [10]: 220 nm/s; Papp A→B (MDR1 [11]): 110 nm/s; efflux ratio (MDR1 [12]): 0.97
C=C(C)[C@@H]1CCC(C)=C[C@H]1c1c(O)cc(O)cc1CC1CN(C(C)=O)C1	> 100 µM	> 100 µM	> 100 µM	> 100 µM	–
C=C(C)[C@@H]1CCC(C)=C[C@H]1c1c(O)cc(CCn2ccnn2)cc1O	1 µM	5 µM	3 µM	2 µM	inhibition [5]: 1%; inhibition (Cannabinoid receptor 1 [6]): 6%; CC50 at 5 h [8]: > 100 µM
C=C(C)[C@@H]1CCC(C)=C[C@H]1c1c(O)cc(CCN2CCOCC2)cc1O	20 µM	5 µM	> 100 µM	24 µM	–
CCCCCCC(C)(C)c1cc(O)c(C2CCCCC2)c(O)c1	–	–	–	–	Ki (Cannabinoid receptor 1 [13]): 0.011 µM
C=C(C)[C@@H]1CCC(C)=C[C@H]1c1c(O)cc(CCn2nccn2)cc1O	> 100 µM	> 100 µM	> 100 µM	> 100 µM	–

Reference: ChEMBL document CHEMBL3808335, “Discovery of KLS-13019, a Cannabidiol-Derived Neuroprotective Agent, with Improved Potency, Safety, and Permeability” (ACS Med Chem Lett, 2016)
